Results collected from several papers.
Each line is one published result; the experiments were not run side by side.
Target: Serine/threonine-protein kinase Nek3 (NEK3, Homo sapiens, UniProt P51956)
Residues used in one study (P51956 1-506): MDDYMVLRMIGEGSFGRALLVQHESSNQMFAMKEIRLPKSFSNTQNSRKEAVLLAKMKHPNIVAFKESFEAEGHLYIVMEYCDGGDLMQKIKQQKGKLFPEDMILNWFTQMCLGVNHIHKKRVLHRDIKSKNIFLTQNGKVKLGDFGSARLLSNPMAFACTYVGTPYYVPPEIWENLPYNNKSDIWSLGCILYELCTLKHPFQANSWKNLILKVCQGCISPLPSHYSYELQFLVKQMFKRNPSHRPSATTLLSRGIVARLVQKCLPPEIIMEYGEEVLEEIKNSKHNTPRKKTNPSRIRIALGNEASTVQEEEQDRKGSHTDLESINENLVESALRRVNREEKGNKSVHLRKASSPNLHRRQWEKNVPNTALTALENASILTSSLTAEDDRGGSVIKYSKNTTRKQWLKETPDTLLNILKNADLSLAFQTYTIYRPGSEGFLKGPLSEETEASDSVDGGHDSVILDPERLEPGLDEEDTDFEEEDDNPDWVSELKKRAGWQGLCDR

| Structure (SMILES) | test | setting | endpoint | result |
| --- | --- | --- | --- | --- |
| Cc1cc(O)c(-c2ccc([C@@H](C)CN(C)C)cc2)c2c1[nH]c(=O)c1sccc12 | enzyme activity, inhibitor | 0.1 µM | inhibition | -5.15% |
| C=CC(=O)N1CCC[C@@H](n2nc(-c3ccc(Oc4ccccc4)cc3)c3c(N)ncnc32)C1 | enzyme activity, inhibitor | 1 µM | inhibition | 5% |
| CCCCC(=O)Nc1ccc(-c2ccc3ncn(CCC)c(=O)c3c2)cn1 | binding, competition with immobilised ligand | 0.5 µM | remaining binding | 87% |
| C=CC(=O)N1CCC([C@@H]2CCNc3c(C(N)=O)c(-c4ccc(Oc5ccccc5)cc4)nn32)CC1 | enzyme activity, inhibitor | 1 µM | inhibition | 44% |
| Cc1ccc(NC(=O)c2ccnc(C(F)(F)F)c2)cc1-c1cc(OCCO)nc(N2CCOCC2)c1 | binding | 1 µM | remaining binding | 95% |
| C1=C/COCc2cc(ccc2OCCN2CCCC2)Nc2nccc(n2)-c2cccc(c2)COC/1 | binding | 0.1 µM | remaining binding | 82% |
| CN1CCN(C(=O)c2ccc(NC(=O)Nc3ccc(N(C)c4ccnc(Nc5ccc(CS(C)(=O)=O)cc5)n4)cc3)cc2)CC1 | binding | 1 µM | remaining binding | 66% |
| CC(C)S(=O)(=O)c1ccc2nccc(Nc3ccc4sc(C5CCCC5)nc4c3)c2c1 | enzyme activity, inhibitor | 1 µM | activity vs control | 111% |
